From ChEMBL document CHEMBL2396633, “Effects of cytoprotective antioxidants on lymphocytes from representative mitochondrial neurodegenerative diseases” (Bioorg Med Chem, 2013)
Activity calls are given as the source filed them. No cut-off for these calls is given here.

Experiments:
CCRF-CEM [1] = test: Cytoprotective activity against diethyl maleate-induced oxidative stress in human CCRF-CEM cells assessed as cell viability at 0.5 uM preincubated for 15 hrs prior to diethyl maleate-challenge measured after 6 hrs by hemocytometer-based assay; assay type: functional
Procedure, shortened: (§1)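 Cells seeded at 5 × 10⁵ cells/mL, preincubated with 0.5 or 2.5 µM compound at 37 °C, 5% CO₂, then given 5 mM diethyl maleate for 6 h. Viable cells counted by trypan blue exclusion on a hemocytometer. Viability expressed as % of untreated control. Three independent experiments in triplicate, mean ± S.E.M.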

Homo sapiens [2] = species on record: Homo sapiens; test: Cytoprotective activity against diethyl maleate-induced oxidative stress in Parkinson's disease patient GM15010 cells assessed as cell viability at 0.5 uM preincubated for 15 hrs prior to diethyl maleate-challenge measured after 6 hrs by hemocytometer-based assay; assay type: functional; procedure, shortened: as §1
Homo sapiens [3] = species on record: Homo sapiens; test: Cytoprotective activity against diethyl maleate-induced oxidative stress in Leigh's syndrome patient GM13740 cells assessed as cell viability at 0.5 uM preincubated for 15 hrs prior to diethyl maleate-challenge measured after 6 hrs by hemocytometer-based assay; assay type: functional; procedure, shortened: as §1
Homo sapiens [4] = species on record: Homo sapiens; test: Cytoprotective activity against diethyl maleate-induced oxidative stress in Alzheimer's disease patient AG06849 cells assessed as cell viability at 0.5 uM preincubated for 15 hrs prior to diethyl maleate-challenge measured after 6 hrs by hemocytometer-based assay; assay type: functional; procedure, shortened: as §1
GM15850 [5] = test: Cytoprotective activity against diethyl maleate-induced oxidative stress in Friedreich's ataxia disease patient GM15850 cells assessed as cell viability at 0.5 uM preincubated for 15 hrs prior to diethyl maleate-challenge measured after 6 hrs by hemocytometer-based assay; assay type: functional; details: Homo sapiens; procedure, shortened: as §1
Homo sapiens [6] = species on record: Homo sapiens; test: Cytoprotective activity against diethyl maleate-induced oxidative stress in Leber's optic atrophy disease patient GM10744 cells assessed as cell viability at 0.5 uM preincubated for 15 hrs prior to diethyl maleate-challenge measured after 6 hrs by hemocytometer-based assay; assay type: functional; procedure, shortened: as §1
Bos taurus [7] = species on record: Bos taurus; test: Inhibition of NADH-ubiquinone oxidoreductase in bovine heart mitochondria after 5 mins by spectrophotometric analysis relative to control
Procedure, shortened: (§2)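 Bovine heart submitochondrial particles, 12 µg, incubated 5 min at 39 °C with compound in 50 mM phosphate pH 7.4, 0.25 M sucrose, 1 mM MgCl₂, 2 mM KCN, plus antimycin A. Reaction started with 50 µM NADH and 50 µM coenzyme Q₁; NADH loss read at 340 nm. K_I derived. Mean of three experiments in triplicate.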

[8] = Inhibition of NADH-ubiquinone oxidoreductase in bovine heart mitochondria after 5 mins by spectrophotometric analysis; design: species or system Bos taurus; procedure, shortened: as §2
GM15850 [9] = test: Effect on total ATP level in Friedreich's ataxia disease patient GM15850 cells at 25 uM after 48 hrs by bioluminescence assay relative to control; assay type: functional, Homo sapiens
Procedure, shortened: (§3)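 Lymphocytes were adapted to glucose-free RPMI with 25 mM galactose for at least one week. Cells at 2 × 10⁵ cells/mL were given compound at final 5, 10 or 25 µM for 48 h at 37 °C, 5% CO₂. Total intracellular ATP was measured by luciferase bioluminescence kit and expressed as % of untreated control.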

GM15850 [10] = test: Effect on total ATP level in Friedreich's ataxia disease patient GM15850 cells at 10 uM after 48 hrs by bioluminescence assay relative to control; assay type: functional, Homo sapiens; procedure, shortened: as §3
GM15850 [11] = test: Effect on total ATP level in Friedreich's ataxia disease patient GM15850 cells at 5 uM after 48 hrs by bioluminescence assay relative to control; assay type: functional, Homo sapiens; procedure, shortened: as §3
[12] = Effect on total ATP level in Leber's optic atrophy disease patient GM10744 cells at 25 uM after 48 hrs by bioluminescence assay relative to control; assay type: functional, Homo sapiens; procedure, shortened: as §3
[13] = Effect on total ATP level in Leber's optic atrophy disease patient GM10744 cells at 10 uM after 48 hrs by bioluminescence assay relative to control; assay type: functional, Homo sapiens; procedure, shortened: as §3
[14] = Effect on total ATP level in Leber's optic atrophy disease patient GM10744 cells at 5 uM after 48 hrs by bioluminescence assay relative to control; assay type: functional, Homo sapiens; procedure, shortened: as §3
[15] = Effect on total ATP level in CoQ10-deficient human GM17932 cells at 25 uM after 48 hrs by bioluminescence assay relative to control; assay type: functional; procedure, shortened: as §3
[16] = Effect on total ATP level in CoQ10-deficient human GM17932 cells at 10 uM after 48 hrs by bioluminescence assay relative to control; assay type: functional; procedure, shortened: as §3
[17] = Effect on total ATP level in CoQ10-deficient human GM17932 cells at 5 uM after 48 hrs by bioluminescence assay relative to control; assay type: functional; procedure, shortened: as §3
Homo sapiens [18] = species on record: Homo sapiens; test: Antioxidant activity in Leber's optic atrophy disease patient GM10744 cells assessed as suppression of diethyl maleate-induced ROS generation at 0.025 to 2.5 uM preincubated for 18 hrs prior to diethyl maleate-challenge measured after 1 hr by FACS flow cytometric analysis in presence of DCFH-DA; assay type: functional
Procedure, shortened: (§4)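 Lymphocytes (Coriell, RPMI with 15% FBS) or CCRF-CEM cells (RPMI with 10% FBS), 2.5 × 10⁵ cells/mL, exposed to compounds for 18 h at 37 °C, then 5 mM diethyl maleate for 1 h. Cells washed in PBS, loaded with 10 µM DCFH-DA in PBS/10 mM glucose for 25 min at 37 °C in the dark. DCF read by flow cytometry (488 nm excitation, 530 nm emission). Mean ± S.E.M., three experiments in duplicate.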

Homo sapiens [19] = species on record: Homo sapiens; test: Antioxidant activity in Alzheimer's disease patient AG06849 cells assessed as suppression of diethyl maleate-induced ROS generation at 0.025 to 2.5 uM preincubated for 18 hrs prior to diethyl maleate-challenge measured after 1 hr by FACS flow cytometric analysis in presence of DCFH-DA; assay type: functional; procedure, shortened: as §4
CCRF-CEM [20] = test: Antioxidant activity in human CCRF-CEM cells assessed as suppression of diethyl maleate-induced ROS generation at 0.25 to 2.5 uM preincubated for 18 hrs prior to diethyl maleate-challenge measured after 1 hr by FACS flow cytometric analysis in presence of DCFH-DA; assay type: functional, cell-based; procedure, shortened: as §4
CCRF-CEM [21] = test: Antioxidant activity in human CCRF-CEM cells assessed as suppression of diethyl maleate-induced ROS generation preincubated for 18 hrs prior to diethyl maleate-challenge measured after 1 hr by FACS flow cytometric analysis in presence of DCFH-DA; assay type: functional, cell-based; procedure, shortened: as §4
Bos taurus [22] = species on record: Bos taurus; test: Inhibition of NADH oxidase activity of bovine heart mitochondrial […] at 5 uM after 5 mins by spectrophotometric analysis relative to control; values are per cent of control
Bos taurus [23] = species on record: Bos taurus; test: Inhibition of NADH oxidase activity of bovine heart mitochondrial […] at 1 uM after 5 mins by spectrophotometric analysis relative to control; values are per cent of control
Bos taurus [24] = species on record: Bos taurus; test: Inhibition of NADH oxidase activity of bovine heart mitochondrial […] at 10 uM after 5 mins by spectrophotometric analysis relative to control; values are per cent of control
CCRF-CEM [25] = test: Antioxidant activity in human CCRF-CEM cells assessed as suppression of diethyl maleate-induced ROS generation at 0.25 uM preincubated for 18 hrs prior to diethyl maleate-challenge measured after 1 hr by FACS flow cytometric analysis in presence of DCFH-DA; assay type: functional, cell-based; procedure, shortened: as §4
CCRF-CEM [26] = test: Antioxidant activity in human CCRF-CEM cells assessed as suppression of diethyl maleate-induced ROS generation at 2.5 uM preincubated for 18 hrs prior to diethyl maleate-challenge measured after 1 hr by FACS flow cytometric analysis in presence of DCFH-DA; assay type: functional, cell-based; procedure, shortened: as §4

| SMILES | Activity (CCRF-CEM [1]) | Activity (Homo sapiens [2]) | Imax (Bos taurus [7]) [%] | IC50 [8] [µM] | Ki [8] [µM] | Activity (GM15850 [9]) [%] | Activity (GM15850 [10]) [%] | Activity (GM15850 [11]) [%] | Activity [12] [%] | Activity [13] [%] | Activity [14] [%] | Activity [15] [%] | Activity [16] [%] | Activity [17] [%] | Activity (Homo sapiens [18]) | Activity (Homo sapiens [19]) | Activity (CCRF-CEM [21]) | residual activity (Bos taurus [22]) [%] | residual activity (Bos taurus [23]) [%] | residual activity (Bos taurus [24]) [%] | further results |
| --- | --- | --- | --- | --- | --- | --- | --- | --- | --- | --- | --- | --- | --- | --- | --- | --- | --- | --- | --- | --- | --- |
| CCCCCCCCCCc1nc(N(C)C)nc(C)c1O | Active | Active | 88 | 2 | 1.4 | 42.2 | 74.4 | 83.3 | 40.6 | 75 | 95.6 | 72.4 | 97.1 | 105.2 | Active | Active | Dose-dependent effect | 17.7 | 35.4 | 3.9 | Activity (Homo sapiens [3]): Active; Activity (Homo sapiens [4]): Active; Activity (GM15850 [5]): Active; Activity (Homo sapiens [6]): Active; Activity (CCRF-CEM [20]): Active |
| CCCCCCCCCCCCCCCCc1nc(N(C)C)nc(C)c1O | Active | Active | 84 | 198 | 141 | 74.7 | 90.3 | 95.3 | 83.4 | 95.6 | 102.7 | 95 | 103 | 108.2 | Active | Active | Dose-dependent effect | 88.6 | 96.2 | 76.9 | Activity (Homo sapiens [3]): Active; Activity (Homo sapiens [4]): Active; Activity (GM15850 [5]): Active; Activity (Homo sapiens [6]): Active; Activity (CCRF-CEM [20]): Active |
| Cc1nc(N(C)C)nc(CCCCCCCCCCO)c1O | – | – | 85 | 1 | 0.7 | 27.7 | 46.3 | 77.2 | 20.7 | 45.6 | 75.5 | 46.4 | 86.1 | 98.8 | Active | Active | Dose-dependent effect | 22 | 50 | 15 | Activity (CCRF-CEM [25]): Active; Activity (CCRF-CEM [26]): Active |
